Assays:
[1] = target: Delta-type opioid receptor (Rattus norvegicus, UniProt P33533); assay: Displacement of [3H]DSLET from delta opioid receptor in rat brain membrane; format: cell membranes
[2] = target: Mu-type opioid receptor (Rattus norvegicus, UniProt P33535); assay: Displacement of [3H]DAMGO from mu opioid receptor in rat brain membrane; format: cell membranes
[3] = target: Kappa-type opioid receptor (Cavia porcellus, UniProt P41144); assay: Displacement of [3H]U-69593 from kappa opioid receptor in guinea pig brain membrane; format: cell membranes
[4] = Selectivity for rat mu opioid receptor over guinea pig kappa opioid receptor
[5] = target: Kappa-type opioid receptor (Cavia porcellus) (UniProt P41144); assay: Activity at kappa opioid receptor assessed as antagonizing effect against U50,488 by GPI assay; format: functional
Procedure, shortened: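 Antagonism of the κ agonist U50,488 measured in guinea pig ileum (GPI) preparation; Ke determined, reported as mean of three to six determinations.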

[6] = target: Delta-type opioid receptor (Mus musculus) (UniProt P32300); assay: Activity at delta opioid receptor assessed as antagonizing effect against DPDPE by MVD assay; format: functional
Procedure, shortened: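 Antagonism at δ receptors measured in mouse vas deferens (MVD) preparation; Ke determined, reported as mean of three to six determinations.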

[7] = Ratio of Ke for guinea pig mu opioid receptor to Ke for mouse delta opioid receptor
[8] = target: Opioid receptor (mu and kappa) (Cavia porcellus) (UniProt P41144+P97266); assay: Ratio of Ke for mu opioid receptor to Ke for kappa opioid receptor; format: protein assay
[9] = target: Opioid receptors; mu & delta (Rattus norvegicus) (UniProt P33533+P33535); assay: Selectivity for mu opioid receptor over delta receptor; format: protein assay
[10] = target: Mu-type opioid receptor (Cavia porcellus) (UniProt P97266); assay: Activity at mu opioid receptor assessed as antagonizing effect against TAPP by GPI assay; format: functional
Procedure, shortened: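 Antagonism of the µ agonist TAPP measured in guinea pig ileum (GPI) preparation; Ke determined, reported as mean of three to six determinations.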

Chain of Kappa-type opioid receptor (P41144 whole entry): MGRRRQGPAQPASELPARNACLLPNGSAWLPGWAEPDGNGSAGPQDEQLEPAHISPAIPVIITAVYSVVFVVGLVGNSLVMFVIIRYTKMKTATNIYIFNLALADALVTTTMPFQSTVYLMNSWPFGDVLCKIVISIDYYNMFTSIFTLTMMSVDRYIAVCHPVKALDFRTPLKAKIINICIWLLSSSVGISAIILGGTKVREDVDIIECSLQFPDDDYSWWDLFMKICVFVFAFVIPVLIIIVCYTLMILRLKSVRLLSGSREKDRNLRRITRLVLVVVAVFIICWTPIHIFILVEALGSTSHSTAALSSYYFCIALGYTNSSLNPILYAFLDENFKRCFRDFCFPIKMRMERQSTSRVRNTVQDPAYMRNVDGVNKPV
Chain of Mu-type opioid receptor (P33535 whole entry): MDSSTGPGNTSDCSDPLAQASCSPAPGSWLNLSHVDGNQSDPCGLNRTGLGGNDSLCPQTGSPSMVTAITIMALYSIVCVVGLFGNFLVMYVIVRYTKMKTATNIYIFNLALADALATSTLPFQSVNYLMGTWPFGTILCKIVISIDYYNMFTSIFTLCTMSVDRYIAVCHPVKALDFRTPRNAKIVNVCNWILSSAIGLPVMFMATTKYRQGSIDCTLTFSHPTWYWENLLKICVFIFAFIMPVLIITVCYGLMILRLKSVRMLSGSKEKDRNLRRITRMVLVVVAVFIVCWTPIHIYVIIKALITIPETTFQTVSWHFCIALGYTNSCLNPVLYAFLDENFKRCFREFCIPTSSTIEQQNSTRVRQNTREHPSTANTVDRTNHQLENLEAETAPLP
Chain of Delta-type opioid receptor (P33533 whole entry): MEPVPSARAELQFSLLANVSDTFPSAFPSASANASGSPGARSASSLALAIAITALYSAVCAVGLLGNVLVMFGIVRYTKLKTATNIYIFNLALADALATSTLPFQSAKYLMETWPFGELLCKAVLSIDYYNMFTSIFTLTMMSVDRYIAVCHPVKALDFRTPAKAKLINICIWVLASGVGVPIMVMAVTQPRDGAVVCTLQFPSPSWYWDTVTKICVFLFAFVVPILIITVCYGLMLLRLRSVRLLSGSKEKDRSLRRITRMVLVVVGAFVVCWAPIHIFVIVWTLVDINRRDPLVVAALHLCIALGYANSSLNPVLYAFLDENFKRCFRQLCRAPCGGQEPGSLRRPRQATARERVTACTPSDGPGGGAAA
Chain of Delta-type opioid receptor (Mus musculus) (P32300 whole entry): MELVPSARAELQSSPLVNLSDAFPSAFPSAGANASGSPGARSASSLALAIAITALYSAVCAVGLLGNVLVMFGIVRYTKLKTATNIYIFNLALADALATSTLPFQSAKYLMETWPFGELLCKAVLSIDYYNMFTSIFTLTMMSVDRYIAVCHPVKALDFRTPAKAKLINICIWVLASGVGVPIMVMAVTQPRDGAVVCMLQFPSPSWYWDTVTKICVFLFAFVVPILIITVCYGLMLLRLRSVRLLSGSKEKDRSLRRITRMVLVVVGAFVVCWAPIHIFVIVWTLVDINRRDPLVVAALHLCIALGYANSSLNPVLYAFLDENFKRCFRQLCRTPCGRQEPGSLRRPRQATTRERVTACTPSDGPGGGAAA
Chain of Kappa-type opioid receptor (Cavia porcellus) (P41144 whole entry): as the sequence (P41144 whole entry) above
Chain of Opioid receptor (mu and kappa) (Cavia porcellus) (P41144 whole entry, looked up): as the sequence (P41144 whole entry) above
Chain of Opioid receptor (mu and kappa) (Cavia porcellus) (P97266 whole entry, looked up): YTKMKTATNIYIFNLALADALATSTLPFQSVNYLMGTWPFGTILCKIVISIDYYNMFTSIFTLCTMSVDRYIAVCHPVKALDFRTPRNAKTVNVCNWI
Chain of Opioid receptors; mu & delta (Rattus norvegicus) (P33533 whole entry, looked up): as the sequence (P33533 whole entry) above
Chain of Opioid receptors; mu & delta (Rattus norvegicus) (P33535 whole entry, looked up): as the sequence (P33535 whole entry) above
Chain of Mu-type opioid receptor (Cavia porcellus) (P97266 whole entry): as the sequence (P97266 whole entry, looked up) above

CC[C@H](C)[C@H](NC(=O)[C@H](CCCNC(=N)N)NC(=O)[C@H](CCCNC(=N)N)NC(=O)[C@H](CC(C)C)NC(=O)[C@H](Cc1ccccc1)NC(=O)CNC(=O)CNC(=O)CCc1c(C)cc(C(N)=O)cc1C)C(=O)N[C@@H](CCCNC(=N)N)C(=O)N1CCC[C@H]1C(=O)N[C@@H](CCCCN)C(N)=O
Ki [1]: 129 nM
Ki [2]: 44.9 nM
Ki [3]: 32 nM

Cc1cc(C(N)=O)cc(C)c1CCC(=O)NC1CSSCC(C(N)=O)NC(=O)[C@H](Cc2ccc([N+](=O)[O-])cc2)NC(=O)CNC1=O (stereo in doubt)
Ki [1]: 25.8 nM
Ratio Ki [4]: 345
Ki [2]: 2.84 nM
Ke [5]: 74.1 nM
Ki [3]: 980 nM
Ke [6]: 176 nM
Ratio Ke [7]: 45
Ratio Ke [8]: 19
Ratio Ki [9]: 9
Ke [10]: 3.92 nM

Cc1cc(O)cc(C)c1CCC(=O)NC1CSSCC(C(N)=O)NC(=O)[C@H](Cc2ccc([N+](=O)[O-])cc2)NC(=O)CNC1=O (stereo in doubt)
Ki [1]: 11.6 nM
Ratio Ki [4]: 62
Ki [2]: 4.79 nM
Ke [5]: 22.6 nM
Ki [3]: 299 nM
Ke [6]: 63.3 nM
Ratio Ke [7]: 17
Ratio Ke [8]: 6
Ratio Ki [9]: 2
Ke [10]: 3.68 nM

— ChEMBL document CHEMBL1146183, “Replacement of the N-terminal tyrosine residue in opioid peptides with 3-(2,6-dimethyl-4-carbamoylphenyl)propanoic acid (Dcp) results in novel opioid antagonists” (J Med Chem, 2006)
